In brackets after ≈: the same amount, converted by molar mass. Activity calls are given as the source filed them. The rule behind the calls is not given here.
Legend:
Staphylococcus aureus [1] = assay: Bacteriostatic activity against Staphylococcus aureus ATCC 25923 after 24 hrs; assay type: functional
Method in brief: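 Extracellular broth time- and concentration-kill test. The inoculum was ~10⁶ CFU/ml, exposed to a wide range of DCX concentrations, with CFU counted after 5 and 24 h. The read-out was Δlog CFU/ml versus time zero (mean ± SD, n = 3). A sigmoidal fit with slope 1 gave Emax and EC50. Cstatic was read by graphical interpolation as the concentration giving no change from the inoculum.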

Staphylococcus aureus [2] = assay: Bactericidal activity against Staphylococcus aureus E19977 assessed as log reduction in bacterial count at 10 times MIC after 24 hrs by time-kill assay; assay type: functional
Method in brief: (§1)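 Broth time-kill: MSSA at 10⁶ CFU/ml exposed to a wide range of dicloxacillin concentrations. CFU counted after 5 and 24 h and expressed as change in log₁₀ CFU/ml from time zero. Multiples refer to the MIC by CLSI microdilution at pH 7.4. n = 3.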

Staphylococcus aureus [3] = assay: Bactericidal activity against Staphylococcus aureus ATCC 25923 assessed as log reduction in bacterial count at 100 times MIC after 24 hrs by time-kill assay; assay type: functional; method in brief: as §1
Staphylococcus aureus [4] = assay: Bactericidal activity against Staphylococcus aureus ATCC 25923 assessed as log reduction in bacterial count at 10 times MIC after 5 hrs by time-kill assay; assay type: functional; method in brief: as §1
Staphylococcus aureus [5] = assay: Antimicrobial activity against Staphylococcus aureus E19977 infected in human THP1 cells assessed as log reduction in bacterial count at MIC after 24 hrs by time-kill assay; assay type: functional, THP-1
Method in brief: (§2)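 Intracellular model in THP-1 macrophages: opsonized S. aureus was added at 4 bacteria per macrophage for 45 min. Non-phagocytized bacteria were removed by washing and brief PBS incubation with gentamicin (50 mg/liter). Cells were then incubated up to 24 h with a wide range of extracellular dicloxacillin concentrations. Result is change in log₁₀ CFU per mg cell protein from time zero. n = 3.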

Staphylococcus aureus [6] = assay: Bacteriostatic activity against Staphylococcus aureus ATCC 25923 infected in human THP-1 cells at MIC after 24 hrs; assay type: functional, organism-based
Method in brief: (§3)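 Human THP-1 macrophages were infected with opsonized S. aureus at 4 bacteria per macrophage for 45 min. Non-phagocytized bacteria were removed by washing and a brief incubation in PBS with gentamicin 50 mg/liter. Cells were then incubated up to 24 h with DCX over a wide range of extracellular concentrations. The read-out was Δlog CFU per mg cell protein versus time zero (n = 3), with sigmoidal fitting and Cstatic by interpolation.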

Staphylococcus aureus [7] = assay: Bactericidal activity against Staphylococcus aureus ATCC 25923 infected in human THP-1 cells assessed as log change in bacterial count after 24 hrs; assay type: functional; method in brief: as §3
[8] = Half-life in NMRI mouse at 30 mg/kg, sc; assay type: ADME, organism-based; design: dose 30 mg/kg, route subcutaneous; conditions: in vivo
Method in brief: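 Single subcutaneous DCX doses given to NMRI mice. Blood was collected into EDTA tubes, and plasma drug was assayed by microbiological bioassay with S. lutea ATCC 9391 (detection limit 1.5 mg/liter, linear to 100 mg/liter). Values came from noncompartmental analysis. Terminal half-life was fitted monoexponentially to the last four time points. AUC24 combined the trapezoidal rule over mean points with exact integration of the fitted curve extrapolated to 24 h.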

[9] = Ratio of fAUC (24 hrs) in NMRI mouse at 200 mg/kg administered every 4 hrs to MIC for Staphylococcus aureus E19977; assay type: functional
Method in brief: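 Computed from modelled dosing regimens, not measured directly. Single subcutaneous doses were given to NMRI mice, and plasma was assayed by S. lutea bioassay. AUC24 came from noncompartmental analysis, with terminal exponential extrapolation to 24 h. The free fraction came from a square-root fit to ultrafiltration protein-binding data, with saturable binding included. MIC was by broth microdilution.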

[10] = Ratio of fAUC (24 hrs) in NMRI mouse at 80 mg/kg administered every 8 hrs to MIC for Staphylococcus aureus E19977; assay type: functional
Method in brief: (§4)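 Modeled free AUC over 24 h divided by the MIC, not measured directly. Single subcutaneous DCX doses were given to NMRI mice, and plasma was assayed by S. lutea bioassay. Noncompartmental analysis used trapezoidal mean points plus a fitted monoexponential extrapolated to 24 h. Free fraction came from a square-root fit to plasma ultrafiltration binding (10–400 mg/liter spike, 1 h, 37°C). The MIC was measured by broth microdilution at pH 7.4.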

[11] = Ratio of fAUC (24 hrs) in NMRI mouse at 300 mg/kg administered every 12 hrs to MIC for Staphylococcus aureus E19977; assay type: functional; method in brief: as §4
Mus musculus = species on record: Mus musculus; assay: Protein binding in NMRI mouse at 270 mg/l by ultrafiltration; assay type: ADME, organism-based; conditions: in vivo
Method in brief: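 Plasma binding was measured by ultrafiltration. EDTA blood from healthy mice, or from NMRI mice infected intraperitoneally for 6 h with E19977, was spiked with DCX at 10–400 mg/liter, with PBS controls. Samples were held 1 h at 37°C, then centrifuged through 30-kDa filters at 3,000 × g for 8 min at 37°C. Total and filtrate drug were measured by S. lutea bioassay.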

[12] = fT>MIC in Staphylococcus aureus E19977 infected NMRI mouse at 76 mg/kg administered every 2 hrs; assay type: functional
Method in brief: (§5)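 Calculated percentage of 24 h at steady state that free plasma DCX exceeds the strain MIC (microdilution, pH 7.4). Concentrations were simulated from single subcutaneous dose plasma curves in NMRI mice (S. lutea bioassay), adjusted with a square-root model of concentration-dependent free fraction from ultrafiltration. The regimen was dosed subcutaneously in mice infected intraperitoneally with 10^7.4 CFU, and peritoneal CFU were read after 24 h of therapy.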

[13] = fT>MIC in Staphylococcus aureus E19977 infected NMRI mouse at 200 mg/kg administered every 4 hrs; assay type: functional; method in brief: as §5
Staphylococcus aureus [14] = assay: Bactericidal activity against Staphylococcus aureus ATCC 25923 infected in human THP1 cells assessed as log reduction in bacterial count at 10 times MIC after 24 hrs by time-kill assay; assay type: functional, THP-1; method in brief: as §2
[15] = fT>MIC in Staphylococcus aureus E19977 infected NMRI mouse at 80 mg/kg administered every 3 hrs
Staphylococcus aureus [16] = assay: Antimicrobial activity against Staphylococcus aureus E19977 by broth microdilution method at pH 5.4
Staphylococcus aureus [17] = assay: Antimicrobial activity against Staphylococcus aureus E19977 by broth microdilution method at pH 7.4
Staphylococcus aureus [18] = assay: Antimicrobial activity against Staphylococcus aureus ATCC 25923 by broth microdilution method at pH 5.4
Staphylococcus aureus [19] = assay: Antimicrobial activity against Staphylococcus aureus ATCC 25923 by broth microdilution method at pH 7.4
[20] = Ratio of fCmax in NMRI mouse at 340 mg/kg administered every 24 hrs to MIC for Staphylococcus aureus E19977
[21] = Ratio of fAUC (24 hrs) in NMRI mouse at 80 mg/kg administered every 3 hrs to MIC for Staphylococcus aureus E19977

- half-life [8]: 19 min
- fAUC/MIC [9]: 616.07 h
- fAUC/MIC [10]: 63.49 h
- fAUC/MIC [11]: 439.15 h
- Activity (Mus musculus): 84.9%
- fT>MIC [12]: 100%
- fT>MIC [13]: 86.25%
- fT>MIC [15]: 66.67%
- MIC (Staphylococcus aureus [16]): 0.125 µg/mL (≈ 0.266 µM)
- MIC (Staphylococcus aureus [17]): 0.5 µg/mL (≈ 1.06 µM)
- MIC (Staphylococcus aureus [18]): 0.031 µg/mL (≈ 0.0659 µM)
- MIC (Staphylococcus aureus [19]): 0.125 µg/mL (≈ 0.266 µM)
- fAUC/MIC [21]: 168.69 h
SMILES: Cc1onc(-c2c(Cl)cccc2Cl)c1C(=O)N[C@@H]1C(=O)N2[C@@H]1SC(C)(C)[C@@H]2C(=O)O [DICLOXACILLIN]
- Activity (Staphylococcus aureus [1]): 0.07 mg/L
- FC (Staphylococcus aureus [2]): 3
- FC (Staphylococcus aureus [3]): 3
- FC (Staphylococcus aureus [4]): <1
- FC (Staphylococcus aureus [5]): 1
- Activity (Staphylococcus aureus [6]): Active
- Emax (Staphylococcus aureus [7]): -1.19 deltalog10CFU/ml
- FC (Staphylococcus aureus [14]): <1
- Ratio [20]: 233.35
